# Results from PMC3171079 (The Journal of General Physiology, 2011).
# Entries after “also recorded” stand apart in the source; their conditions may differ.
# Key:
# [1] = test system: Cx26/Cx32T junctional channels; assay: Parachute assay for gap junctional communication; type: cell-based, rat; conditions: n = 4–9
# How it was run: (§1)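 Parachute dye-coupling assay. Connexin-expressing HeLa donor cells were labelled for 30 min at 37°C with 10 µM CM-DiI plus 5 µM calcein-AM, washed in PBS/glucose, trypsinized and seeded at ~1:150 onto semi-confluent unlabelled receiver monolayers. Cells attached for 3 h at 37°C with extracellular taurine. Calcein-positive receivers per DiI-labelled donor were averaged and normalized to control cultures.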
# [2] = test system: nontagged Cx26 junctional channels; assay: Parachute assay for gap junctional communication; type: cell-based; conditions: n = 4–9; for Intercellular calcein transfer: extracellular taurine, normalized to control
# How it was run: as §1
# [3] = test system: heteromeric Cx26T/Cx32 hemichannels; assay: TSF liposome hemichannel activity; type: biochemical, rat
# How it was run: (§2)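 Rat connexins carrying a C-terminal thrombin-site–HA(HN)6 tag were expressed in Tet-On HeLa (1 µg/ml dox, 48 h). Hemichannels were octylglucoside-solubilized, anti-HA immunopurified and reconstituted into PC/PS/rhod-PE liposomes entrapping urea buffer. Taurine was present in iso-osmolar urea/sucrose gradients (300,000 gav, 3 h, 37°C). Bands were followed by rhod-PE fluorescence, densities by refractometry at 25°C. Lower-band fraction was Poisson-corrected and normalized to the preparation maximum.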
# [4] = test system: Cx26/Cx32T hemichannels; assay: Hemichannel calcein uptake by HeLa cells; type: cell-based, rat; conditions: extracellular taurine, low [Ca2+]ex; n = 3
# [5] = test system: Cx26T/Cx32 junctional channels; assay: Parachute assay for gap junctional communication; type: cell-based, rat; conditions: extracellular taurine; normalized to control; n = 4–9
# [6] = test system: nontagged Cx26 hemichannels; assay: Hemichannel calcein uptake by HeLa cells; type: cell-based; conditions: extracellular taurine, low [Ca2+]ex; n = 3
# How it was run: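 HeLa clone stably expressing nontagged Cx26. Semi-confluent monolayers were washed, then loaded for 30 min at 37°C in low-Ca buffer (0.5 mM CaCl2, 30 mM KCl, 11 mM glucose, Tris pH 7.4) with 100 µM calcein, with or without taurine. Cells were washed in 2 mM Ca buffer and imaged. Dye-containing cells were counted, and each taurine condition was normalized to its own taurine-free control.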
# [7] = test system: homomeric Cx26Tc hemichannels; assay: TSF liposome hemichannel activity, tag cleaved; type: biochemical, rat; conditions: 10 mM taurine; tag cleaved (LVPR left); n = 5–8
# How it was run: (§3)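 Tagged rat hemichannels were anti-HA immunopurified from dox-induced Tet-On HeLa, then cleaved with 2 U thrombin for 18 h at 4°C, leaving LVPR at the C-terminus. They were reconstituted by gel filtration into rhod-PE-labelled liposomes in urea buffer, then centrifuged for 3 h at 37°C through iso-osmolar urea/sucrose gradients containing aminosulfonate. Band densities were read by refractometry. Lower-band fraction was Poisson-corrected, normalized per preparation and pooled.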
# [8] = test system: Cx26CL–Cx26CT complex; assay: 1H-15N HSQC NMR, effect of taurine on CL–CT complex; type: binding, rat; conditions: pH 7.0, 42°C
# [9] = test system: heteromeric Cx26/Cx32T hemichannels; assay: TSF liposome hemichannel activity; type: biochemical, rat; conditions: taurine-exposed liposomes
# How it was run: as §2
# [10] = test system: Cx26CL (15N-labeled); assay: 1H-15N HSQC NMR interaction; type: binding, rat; conditions: 10 µM Cx26CL, pH 7.0, 42°C, 6% LPPG, 20 mM MES
# [11] = test system: hemichannels that contained connexin26 (Cx26), homomeric or with Cx32 (heteromeric); conditions: cytoplasmic concentrations; ref Tao and Harris, 2004; cited from earlier work
# [12] = test system: homomeric Cx32T hemichannels; assay: TSF liposome hemichannel activity; type: biochemical, rat; conditions: taurine-exposed liposomes
# How it was run: as §2
# [13] = test system: heteromeric Cx26Tc/Cx32 hemichannels; assay: TSF liposome hemichannel activity, tag cleaved; type: biochemical, rat
# How it was run: as §3
# [14] = test system: homomeric Cx32Tc hemichannels; assay: TSF liposome hemichannel activity, tag cleaved; type: biochemical, rat
# How it was run: as §3
# [15] = test system: Cx26T/Cx32 hemichannels; assay: Hemichannel calcein uptake by HeLa cells; type: cell-based, rat; conditions: extracellular taurine, low [Ca2+]ex; n = 3
# [16] = 37°C; source not given; cited from earlier work
# [17] = test system: heteromeric Cx26/Cx32Tc hemichannels; assay: TSF liposome hemichannel activity, tag cleaved; type: biochemical, rat
# How it was run: as §3
# [18] = test system: untagged heteromeric Cx26/Cx32 hemichannels; assay: TSF liposome hemichannel activity, untagged; type: biochemical; conditions: with AS treatment
# [19] = test system: homomeric Cx26T hemichannels; assay: TSF liposome hemichannel activity; type: biochemical, rat
# How it was run: as §2
# [20] = test system: untagged homomeric Cx26 hemichannels; assay: TSF liposome hemichannel activity, untagged; type: biochemical; conditions: with AS treatment
# [21] = test system: Cx26CT–^biotCL3 interaction; assay: CT+CL peptide-binding assay; parameters: species or system rat
# [22] = test system: the different tagged connexin hemichannels other than Cx26/Cx32T; assay: Hemichannel calcein uptake by HeLa cells; type: cell-based, rat; conditions: extracellular taurine, low [Ca2+]ex; n = 3
# [23] = test system: Cx32T junctional channels; assay: Parachute assay for gap junctional communication; type: cell-based, rat; conditions: extracellular taurine; normalized to control; n = 4–9
# How it was run: as §1
# [24] = extracellular HEPES in presence of extracellular taurine
# [25] = up to 50 mM of protonated taurine
# [26] = 30 mM taurine, 4 mM Cx26CT, 10 µM Cx26CL
# [27] = tag cleaved (LVPR left), n = 5–8
compound,measurement,setting,value
O=S(=O)(O)CCN1CCN(CCO)CC1 [HEPES],Block of taurine effect on junctional channel permeability of calcein,[1]; [24],effectively eliminated the taurine effect; also recorded: AS insensitive
same,Block of taurine effect on junctional calcein transfer,[2]; [24],eliminated by HEPES; also recorded: restored AS insensitivity
"NCCS(=O)(=O)O [taurine, β-aminosulfonic acid]",Pore narrowing (intermediate band in TSF),[3]; taurine-exposed liposomes,do not form intermediate bands
same,Inhibition of hemichannels (TSF),[3]; [25],not inhibited
same,Completeness of inhibition of dye uptake,[4],not complete
same,Intercellular calcein transfer,[5],not in the Cx26T/Cx32 cells or the Cx26T cells
same,Calcein hemichannel uptake,[6],markedly reduced
same,AS effect on hemichannel activity (TSF),[7],remained AS insensitive
same,"Effect on Cx26CL–Cx26CT complex by NMR, Fig. 8 B peaks",[8]; [26],a negligible effect of taurine on the Cx26CL–Cx26CT complex
same,"Effect on Cx26CL–Cx26CT complex by NMR, Fig. 8 D peaks",[8]; [26],move to unique positions in the presence of both taurine and the Cx26CT
same,"Effect on Cx26CL–Cx26CT interaction by NMR, Fig. 8 C peaks",[8]; [26],taurine reverses the Cx26CL–Cx26CT interaction at this position
same,Mode of action on Cx26CT–Cx26CL interaction,[8]; concluded from NMR,competitive inhibitor of the interaction between Cx26CT and the Cx26CL
same,Pore narrowing (intermediate band in TSF),[9],do not form intermediate bands
same,Intercellular calcein transfer,"[1]; extracellular taurine, normalized to control",decreased
same,Interaction with Cx26CL by NMR (resonance peaks affected),[10]; 30 mM taurine,taurine interacts with the Cx26CL at some residues (peaks iii and iv)
same,Inhibition of Cx26-containing hemichannels by cytoplasmic AS,[11],inhibitory at cytoplasmic concentrations
same,Pore narrowing (intermediate band in TSF),[12],do not form intermediate bands
same,AS inhibition of hemichannel activity (TSF),"[13]; 10 mM taurine, tag cleaved (LVPR left), n = 5–8",AS inhibition was restored
same,Pore narrowing (intermediate band in TSF),[13]; taurine-exposed liposomes,do not form intermediate bands
same,AS sensitivity of hemichannel activity (TSF),[14]; [27],AS insensitive
same,Pore narrowing (intermediate band in TSF),[14]; taurine-exposed liposomes,do not form intermediate bands
same,Calcein dye uptake,[15],absence of effect
same,pKa,[16],8.8
same,AS sensitivity of hemichannel activity (TSF),[17]; [27],AS sensitive
same,Pore narrowing (intermediate band in TSF),[17]; taurine-exposed liposomes,do not form intermediate bands
same,Occlusion of hemichannels (TSF band shift from lowest to upper band),[18],full occlusion of the hemichannels
same,Effect on pore diameter (TSF band density),[19]; 10 mM AS (taurine),no discernable effect on the pore diameter
same,Inhibition of hemichannels (TSF),[19]; [25],not inhibited
same,Occlusion of hemichannels (TSF band shift from lowest to upper band),[20],full occlusion of the hemichannels
same,Intercellular calcein transfer,[2],markedly reduced
same,Intercellular calcein transfer,[2]; listed as AS,substantially reduced
same,Taurine concentration for complete dissociation of CL–CT peptides,"[21]; 10 µM ^biotCL3, not fit to any standard binding isotherm",~5 mM
same,Disruption of CL–CT peptide interaction,"[21]; 1 mM taurine, pH 6.5, 10 µM ^biotCL3",Approximately 50%
same,Effect of taurine on Cx26CT–CL3 interaction,"[21]; 10 mM taurine, 10 µM CL peptide",substantial but not complete dissociation; also recorded: substantially reduced
same,Concentration dependence of disruption of CL–CT interaction,"[21]; pH 6.5 and 7.4, 10 µM ^biotCL3",a linear function of the log of taurine concentration
same,pH dependence of taurine disruption of CL–CT interaction,"[21]; pH 6.5 versus 7.4, 10 µM ^biotCL3",substantially greater at the lower pH
same,Calcein dye uptake,[22],absence of effect
same,Intercellular calcein transfer,[23],unchanged compared with controls
Cx26CT: peptide with sequence corresponding to the Cx26CT (residues 213–226) (LFIRYCSGKSKRPV),Interaction with Cx26CL by NMR (resonance peaks affected),[10]; 4 mM Cx26CT,more resonance peaks are affected by the Cx26CT than by taurine
